# Most compounds without a hit are left out; they make up all but 4.3% or so of the library.
# FLuc inh counter = Photinus pyralis luciferase inhibition counter-screen | P08659 | ATPLite firefly luciferase biochemical luminescence, 10 min | inhibition, % at 10 µM | 200,000 compounds, 1.5% hits;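 active = inhibition above about 50% when tested at 10 µM, limit read from the data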
# Target sequence (P08659 whole entry, looked up): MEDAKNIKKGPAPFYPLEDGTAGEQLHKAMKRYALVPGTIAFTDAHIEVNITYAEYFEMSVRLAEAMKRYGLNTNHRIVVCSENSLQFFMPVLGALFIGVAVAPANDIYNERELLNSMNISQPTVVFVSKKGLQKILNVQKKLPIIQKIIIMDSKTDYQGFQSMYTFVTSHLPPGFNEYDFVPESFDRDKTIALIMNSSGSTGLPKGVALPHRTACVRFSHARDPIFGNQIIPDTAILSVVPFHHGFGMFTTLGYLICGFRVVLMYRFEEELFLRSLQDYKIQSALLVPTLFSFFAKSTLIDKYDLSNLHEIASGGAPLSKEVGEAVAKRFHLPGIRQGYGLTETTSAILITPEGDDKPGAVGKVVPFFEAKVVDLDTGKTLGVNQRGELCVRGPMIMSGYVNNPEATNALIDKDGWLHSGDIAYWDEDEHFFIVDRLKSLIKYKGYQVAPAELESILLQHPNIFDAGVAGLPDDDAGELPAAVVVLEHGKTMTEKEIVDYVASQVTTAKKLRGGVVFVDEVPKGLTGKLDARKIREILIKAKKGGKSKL
# FLuc stim CS = firefly luciferase counter-screen for stimulation assays. P08659. ATPlite luciferase biochemical, luminescence, 10 min; 0 = ATP-free wells, 1 = DMSO control. 200,000 tested, under 10 active. activation factor at 10 µM;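 active = luciferase activation factor, scaled between plate controls, of at least 2 with compound at 10 µM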
#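 System: cell-free luciferase reagent; medium: PBS as buffer for the ATP substrate; doses: test compounds dosed from 2 mM stocks in 100% DMSO; incubation: 10 min, room temperature; measured by: luminescence from luciferase reaction; read-out: luciferase activation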
# sdo1 growth = compounds rescuing growth of sdo1-depleted yeast, bone marrow failure model; S. cerevisiae sdo1-depleted JHY4D growth rescue, OD600 30 h; active compounds read high; pdr5 snq2 efflux-pump mutant strain; z-score at 10 µM; 140,000 compounds, 0.21% hits;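 active = z-score above 3 at both the 24 hr and the 30 hr optical density reads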;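 note: z-score against mean and SD of all compound wells on the same plate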
# APP 5'UTR act = APP 5'UTR luciferase reporter activation | SH-SY5Y APP 5'UTR luciferase reporter, luminescence; zero percent = DMSO vehicle wells | activation, % at 2 µM | 190,000 compounds, 1% hits | AID 1276;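 active = activation above a set limit, based on mean plus 3 SD of controls, cut at about 140% in these data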
# STAT1 act = STAT1 signaling activation; NIH 3T3 STAT1-luciferase reporter, IFN-gamma, luminescence; 100% = IFN-gamma alone, no compound; activation (% of control), % at 5.5 µM; 200,000 compounds, 2.6% hits; AID 932;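 active = activation above the screen-wide mean activation plus 3 SD, cut at about 130% in these data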;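 note: raw ratio to IFN-gamma control signal so 100% means no change and 0% no light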
# NF-kB expr up = raises NF-kB expression in human neuronal cells; 190,000 compounds, 1.6% hits; fold change at 12.5 µM; NF-kB reporter expression; active compounds read high; in the data active = fold change above about 3.3
# * marks the source's active call; other numbers are inactive results; . = no result shown; [ ] = remark or other dose.
SMILES,FLuc inh counter,FLuc stim CS,sdo1 growth,APP 5'UTR act,STAT1 act,NF-kB expr up
CC(C)N=C1NN=C(c2cccs2)CS1,31,0.7,.,103,134*,3.5*
CN1/C(=C/C(=O)c2cccs2)Sc2ccccc21,77*,0.2,-1.1,103,140*,5.3*
Nc1ccc(N=Nc2ccc(N)cc2)cc1,64*,0.4,.,26,120,3.5*
CN(C)c1nc(-c2ccc([N+](=O)[O-])cc2)cs1,-2,1,-0.24,55,120,2
Cc1ccc(-c2cn3cccnc3n2)cc1,66*,0.3,.,48,125,2.1
Nc1ccccc1C(=O)N=Nc1[nH]c(N)c2ccccc12,79*,0.2,-0.44,54,111,2.3
COc1cccc(-c2nnc(NC(=O)c3cccs3)s2)c1,33,0.7,.,41,138*,1.8
O=C(Nc1ccc(Cl)cc1)c1ccc2nsnc2c1,16,0.8,.,95,150*,3.3*
CN(CCC#N)c1ccc(/C=C(\C#N)c2ccccn2)cc1,88*,0.1,-1.1,180*,141*,2.9
COc1ccc(/C=C/C(=O)c2ccccc2)c(OC)c1,71*,0.3,.,236*,147*,7.7*
COc1ccc(C(=O)Nn2c(SCC(=O)NCC3CCCO3)nc3ccccc3c2=O)cc1 (stereo unspecified),82*,0.2,0.26,57,57,0.81
COc1ccc2oc(=O)c(-c3nc(C)cs3)cc2c1,17,0.8,-1.2,199*,135*,2.1
CC(=O)c1nc2ccccc2n1CCc1ccccc1,-5,1,.,-5,92,0.97
Oc1ccc(CN2CCN(Cc3ccccc3)CC2)c2cccnc12,.,.,0.18[11.4 µM],12,102,6*
Cc1ccccc1Cn1ccc(NC(=O)c2cc3ncc(Br)cn3n2)n1,13,0.9,.,-11,95,1.1
COc1ccc(S(=O)(=O)N2CC(O)C[C@H]2C(=O)OCC(=O)N2CCCCCC2)cc1 (stereo partly specified),-4,1,.,13,139*,1.1
Cc1cccc(N=Nc2c(C)[nH]n(C(N)=S)c2=O)c1C,6,0.9,.,47,131*,2
Cc1ccc(-c2c(C)sc(=NC(=O)c3ccco3)n2C)cc1,86*,0.1,-1.5,67,129*,3
CN(C)c1nc(N(C)C)nc(N(C#N)CN2C(=O)c3ccccc3S2(=O)=O)n1,-4,1,.,-10,96,0.99
Cc1ccsc1/C=N/Nc1nc2ccccc2s1,64*,0.4,-1.4,232*,181*,11*
CCOC(=O)C1=C(c2ccccc2)O/C(=C(/C#N)C(F)(F)F)S1,-9,1.1,-1.4,-17,79,8.6*
O=C(COC(=O)CC1CCCC1)Nc1cc2c(cc1Cl)C(=O)c1ccccc1C2=O,1,1,-1.2,75,129*,2.5
COc1ccc(S(=O)(=O)N2CCOCC2)cc1NC(=O)c1cccc2c(=O)c(C)c(-c3ccccc3)oc12,1,1,0.22,3,102,0.37
COc1ccc(CCCC(=O)N/N=C/c2cccc(OC)c2O)cc1C,4,1,-0.59,-12,105,1.8
Cc1ccc(S(=O)(=O)c2c(C)cc(C)nc2N2CCCC2)cc1,-8,1.1,.,-5,86,1.1
SMILES,FLuc inh counter,FLuc stim CS,sdo1 growth,APP 5'UTR act,STAT1 act,NF-kB expr up
CCCCCC(=O)Nc1cc2[nH]c(=O)cc(COC)c2cc1C,0,1,-0.39,0,97,1.1
COc1cccc(/C=N/NC(=O)c2ccc(-c3ccccc3)cc2)c1O,-4,1,-1.3,-18,97,0.8
S=C1NCCOCCOCCOCCNC(=S)N2CCOCCOCCN1CCOCCOCC2,-6,1.1,.,7,102,1.2
O=C1[C@H]2[C@H](ON3CCCC[C@H]23)C(=O)N1c1ccc(Cl)cc1,-3,1,.,1,102,1.2
O=c1cc(CN2CCN(S(=O)(=O)c3ccc4ccccc4c3)CC2)nc2sccn12,-7,1.1,.,1,99,0.88
CC(=O)Nc1ccc(NC(=O)C(C)OC(=O)C2(c3ccc(Cl)cc3)CCCC2)cc1 (stereo unspecified),-7,1.1,-1,-19,93,1.1
CN=c1scc(C)n1/N=C/c1ccc(O)c(O)c1O,97*,0,-0.15,0,90,0.98
CCCNC(=O)C1CCN(S(=O)(=O)c2ccc(Br)cc2)CC1,-2,1,0.65,-1,92,1.3
COc1cc(C(=O)Nc2cccc(-c3nc4cc(C)ccc4o3)c2)cc(OC)c1OC,29,0.7,-1.2,42,108,1.2
Cc1ccc(-c2nnc(-c3ccc(Br)cc3)o2)o1,25,0.8,0.24,17,118,3.8*
O=C(O)CSc1ncnc2c1oc1ccccc12,-5,1,0.93,13,104,1.1
O=C(CSc1ccc2ccccc2n1)Nc1ccc(N2CCOCC2)cc1,-5,1.1,.,6,107,0.84
CC(C)C(=O)Nc1ccc(-c2csc(-c3ccccc3)n2)cc1,2,1,-0.75,133,142*,1.8
c1ccc(-c2noc(-c3ccc4c(c3)OCO4)n2)nc1,94*,0.1,-0.1,-30,49,0.68
Cn1c(SCc2cccc([N+](=O)[O-])c2)nc2c(c1=O)SCC2,-4,1,.,5,77,0.54
Cc1ccc(S(=O)(=O)Nc2cc(=O)[nH]c(SCc3ccc(Cl)cc3)n2)cc1,-8,1.1,0.39,0,91,0.91
CCN1C(=O)c2c(C)nc3ccccc3c2C1=O,-12,1.1,1.2,29,105,0.85
O=C1c2ccccc2C2=Nc3ccccc3SC(c3cccc(F)c3)C12 (stereo unspecified),-4,1,-1.1,-17,108,1.1
Cc1ccc(C)c(Nc2c(F)c(F)c(F)c(F)c2C(=O)O)c1,-4,1,.,1,107,1
CCOC(=O)CN(Cc1sccc1C)C(=O)Nc1ccc(OC)cc1OC,-1,1,1,-12,92,1.3
O=C(Nc1ccc(Cl)cc1F)c1ccccc1Br,20,0.8,0.57,120,148*,5.7*
O=C(OCc1ccccc1F)c1ccc2c(c1)-c1ccccc1C2=O,2,1,-0.92,26,108,4.1*
CN1CCN(CCCN2c3ccccc3Sc3ccc(C(F)(F)F)cc32)CC1,-2,1,-2,2,90,0.61
COc1ccc(NC(=O)c2ccccc2)c([N+](=O)[O-])c1,11,0.9,.,49,132*,1.2
O=C(NNC(=O)C12CC3CC(CC(C3)C1)C2)[C@@H]1C[C@H]1c1ccccc1,2,1,.,1,105,1.2
C=CCNC(=O)c1c(Br)cnn1-c1ccc(C)cc1,20,0.8,.,76,147*,3
COc1ccc(Oc2cc(C)c3ccccc3n2)cc1,-1,1,-0.59,7,96,1.3
N#Cc1c(NC(=O)c2cnn3cccnc23)sc2c1CCCC2,15,0.9,.,78,117,1.1
CCOC(=O)C1CCN(Cc2cnc(Oc3ccc(C(C)(C)C)cc3)s2)CC1,2,1,-0.8,-6,100,0.98
